Results reported in ChEMBL document CHEMBL1123957, “Cholecystokinin antagonists. Synthesis and biological evaluation of 3-substituted 1,4-benzodiazepin-2-amines” (J Med Chem, 1988).

Experiments:
[1] = target: T1, Cholecystokinin receptor (Rattus norvegicus, UniProt P30551+P30553); test: Binding affinity towards cholecystokinin receptor by the displacement of [125I]CCK-33 in rat pancreatic tissue
T1 sequence (P30551 whole entry): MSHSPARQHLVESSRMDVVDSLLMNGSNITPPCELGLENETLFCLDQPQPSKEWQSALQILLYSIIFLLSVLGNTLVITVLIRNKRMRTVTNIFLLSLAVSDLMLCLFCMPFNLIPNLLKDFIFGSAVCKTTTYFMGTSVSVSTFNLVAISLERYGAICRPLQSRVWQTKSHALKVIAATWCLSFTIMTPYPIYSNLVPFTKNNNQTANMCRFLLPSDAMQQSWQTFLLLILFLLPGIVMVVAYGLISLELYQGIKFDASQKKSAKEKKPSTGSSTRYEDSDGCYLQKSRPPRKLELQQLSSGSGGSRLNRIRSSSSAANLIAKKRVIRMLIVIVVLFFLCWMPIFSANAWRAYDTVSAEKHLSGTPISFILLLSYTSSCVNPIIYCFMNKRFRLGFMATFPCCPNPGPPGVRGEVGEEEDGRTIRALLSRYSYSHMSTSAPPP
T1 sequence (P30553 whole entry): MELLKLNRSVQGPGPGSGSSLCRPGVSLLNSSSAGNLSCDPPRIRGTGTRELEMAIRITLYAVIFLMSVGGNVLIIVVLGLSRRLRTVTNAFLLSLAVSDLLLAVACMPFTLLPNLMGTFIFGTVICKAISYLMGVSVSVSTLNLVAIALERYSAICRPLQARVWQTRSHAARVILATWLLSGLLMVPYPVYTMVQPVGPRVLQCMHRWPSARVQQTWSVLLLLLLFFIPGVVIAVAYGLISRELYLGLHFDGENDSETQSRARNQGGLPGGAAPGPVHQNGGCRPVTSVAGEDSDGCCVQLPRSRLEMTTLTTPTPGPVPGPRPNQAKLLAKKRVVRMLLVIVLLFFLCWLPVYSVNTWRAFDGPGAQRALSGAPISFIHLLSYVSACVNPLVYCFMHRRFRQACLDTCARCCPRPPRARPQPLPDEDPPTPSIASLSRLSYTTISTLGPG
Procedure, shortened: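 Radioligand displacement assays: [125I]CCK-33 binding to rat pancreas or guinea pig cerebral cortex tissue, and [125I]gastrin binding to guinea pig gastric glands, each run by earlier-described methods. Reported values are means of triplicate determinations.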

[2] = species on record: Cavia porcellus; test: Inhibition of binding of [125I]gastrin to guinea pig gastric glands; details: Stomach

Row | Structure (SMILES) | IC50 [1] [µM] | IC50 [2] [µM]
1 | Fc1ccccc1C1=N[C@H](Cc2c[nH]c3ccccc23)C(Nc2ccccc2)=Nc2ccccc21 | 34 | 
2 | N#CNC1=Nc2ccccc2C(c2ccccc2F)=N[C@@H]1Cc1c[nH]c2ccccc12 | 2 | 
3 | O=C(O)CNC1=Nc2ccccc2C(c2ccccc2F)=N[C@@H]1Cc1c[nH]c2ccccc12 | 3.6 | 2.5
4 | CNC1=Nc2ccccc2C(c2ccccc2NC)=N[C@@H]1Cc1c[nH]c2ccccc12 | 100 | 100
5 | CNC1=Nc2ccccc2C(c2ccccc2F)=N[C@@H]1Cc1c[nH]c2ccccc12 | 4.4 | 67
6 | CCCNC1=Nc2ccccc2C(c2ccccc2F)=N[C@@H]1Cc1c[nH]c2ccccc12 | 2.7 | 100
7 | CCOC(=O)CNC1=Nc2ccccc2C(c2ccccc2F)=N[C@@H]1Cc1c[nH]c2ccccc12 | 23 | 100
8 | NC1=Nc2ccccc2C(c2ccccc2F)=N[C@@H]1Cc1c[nH]c2ccccc12 | 1.7 | 100
9 | CNC1=Nc2ccc(Cl)cc2C(c2ccccc2)=[N+]([O-])C1 [CHLORDIAZEPOXIDE] | 100 | 100
